In article PMC5820137 (Neuropharmacology, 2017):

Legend:
Cav2 VGCCs = conditions: cited from earlier work
[1] = test system: rectifying outward current in HEK293 cells; assay: Contaminating rectifying outward current during voltage steps in patch clamp; assay type: cell-based; conditions: 50 μM; mean ± SEM, n = 7; across all voltages tested
cdk2 = cdk2 (Homo sapiens, UniProt P24941); assay: kinaseseeker kinase assay; assay type: binding; conditions: 2 μM
Outline: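 Cell-free luminescent probe-displacement binding assay in rabbit reticulocyte lysate. Compound (2 μM) or DMSO control was incubated 30 min at room temperature, then 1 h with a kinase-specific probe. Luminescence was read, and values expressed as percent kinase activity remaining.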

cdk = conditions: cited from earlier work
SH-SY5Y cells [2] = conditions: ref Tarr et al., 2014; cited from earlier work
SH-SY5Y cells [3] = assay: MTS-based cell survival assay; design: species or system human
cdk5 = cdk5 (Homo sapiens, UniProt Q00535); assay: kinaseseeker kinase assay; assay type: binding; conditions: 2 μM
cdk5, sequence (Q00535 whole entry, species assumed): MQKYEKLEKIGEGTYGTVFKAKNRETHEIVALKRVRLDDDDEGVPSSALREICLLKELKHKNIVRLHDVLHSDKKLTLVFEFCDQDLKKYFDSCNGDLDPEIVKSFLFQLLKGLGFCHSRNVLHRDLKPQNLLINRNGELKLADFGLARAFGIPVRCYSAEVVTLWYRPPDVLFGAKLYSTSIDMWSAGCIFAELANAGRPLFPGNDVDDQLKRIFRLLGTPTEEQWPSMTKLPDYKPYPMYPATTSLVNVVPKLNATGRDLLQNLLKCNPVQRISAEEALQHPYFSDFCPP

Cav2.1 VGCC = assay: Whole-cell perforated patch clamp of Cav2.1 current; assay type: cell-based
[4] = ref Liang et al., 2012, Tarr et al., 2013

In the case of `CCCn1cnc2c(NCc3ccc(C)s3)nc(N[C@H](CC)CO)nc21` [GV-58], the “Higher potency and efficacy for Cav2 VGCCs than (R)-roscovitine” value (Cav2 VGCCs; [4]) is given as 4 fold, the “Increase in rectifying current amplitude” value [1] is given as 70 ± 10% and the “Reduction of cdk2 activity” value (cdk2) is given as 0–15%. The “Reduction in cdk activity versus the parent molecule (R)-roscovitine” value (cdk; [4]) was “greater than 20 fold”, the “Decrease in cell survival at 100 μM” value (SH-SY5Y cells [2]) was 8% and the “Effect on cell survival at 50 μM” value (SH-SY5Y cells [3]; 50 μM, 24 h) was “no significant effects on cell survival”. The “Effect on cell survival” value (SH-SY5Y cells [3]; 24 h exposure, 0.1–100 μM, normalized to vehicle) was “little or no effect on cell survival, even up to 100 μM”, the “Reduction of cdk5 activity” value (cdk5) was 10–20% and the “Depolarization time to 50% of maximal effects on tail current integral” value (Cav2.1 VGCC; 50 μM continuously present, steps to +20 mV of 1–100 msec) was 2 to 4 ms. The “Shift of voltage-dependence of activation curves (peak tail current)” value (Cav2.1 VGCC; 50 μM, 20 msec steps from −100 mV) was “did not show any shift”, the “Shift to the left of IV plots (peak current during step)” value (Cav2.1 VGCC; 50 μM, 20 msec steps from −100 mV, ascribed to contaminating outward current) was about 10 mV and the “Tail current decay (slow deactivation) time constant” value (Cav2.1 VGCC; 50 μM, tail current at −60 mV after 200 msec step to +60 mV) was 9.16 ± 0.706 ms.
With `CC[C@H](CO)Nc1nc(NCc2ccccc2)c2ncn(C(C)C)c2n1` [(R)-roscovitine, reference compound] the “Concentrations giving a significant decrease in cell survival” value (SH-SY5Y cells [3]; 24 h exposure) was at least 10 µM.
In the case of `CC[C@@H](CO)Nc1nc(NCc2ccccc2)c2ncn(C(C)C)c2n1` [(S)-roscovitine], the “Concentration needed for VGCC agonist activity” value (Cav2 VGCCs; ref Buraei and Elmslie, 2008) is given as “above 500 μM”, the “Lower affinity than (R)-roscovitine (VGCC agonist activity)” value (Cav2 VGCCs; ref Buraei and Elmslie, 2008) is given as 20 fold and the “Potency as cdk inhibitor, less than (R)-roscovitine” value (cdk; ref De Azevedo et al., 1997) is given as 2 fold.
